Measurements reported in ChEMBL document CHEMBL3414471 (J Med Chem, 2015).
The source made the active and inactive calls. The rule behind the calls is not given here.

How the values were obtained:
[1] = molecular target: T1, 5-hydroxytryptamine receptor 2C (Homo sapiens, UniProt P28335); test: Agonist activity at human 5-HT2C receptor expressed in HEK293 cells assessed as calcium flux by FLIPR assay; format: functional, cell-based
T1 sequence (P28335 whole entry): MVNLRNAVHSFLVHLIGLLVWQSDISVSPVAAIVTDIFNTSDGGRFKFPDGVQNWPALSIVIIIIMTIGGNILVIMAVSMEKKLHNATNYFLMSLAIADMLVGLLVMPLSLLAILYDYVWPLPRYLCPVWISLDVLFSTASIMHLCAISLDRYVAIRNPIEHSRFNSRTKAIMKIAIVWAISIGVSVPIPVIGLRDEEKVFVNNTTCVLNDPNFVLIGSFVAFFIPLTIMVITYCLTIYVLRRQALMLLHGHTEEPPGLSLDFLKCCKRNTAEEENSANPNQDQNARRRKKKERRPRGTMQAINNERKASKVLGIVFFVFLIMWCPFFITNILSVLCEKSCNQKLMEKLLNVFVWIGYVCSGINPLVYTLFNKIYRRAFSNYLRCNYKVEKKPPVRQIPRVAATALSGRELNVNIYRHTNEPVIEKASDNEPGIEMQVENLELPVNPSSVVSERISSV

[2] = molecular target: T2, 5-hydroxytryptamine receptor 2C (Homo sapiens) (UniProt P28335); test: Agonist activity at human 5-HT2C receptor expressed in HEK293 cells assessed as calcium flux by FLIPR assay relative to 5-HT; format: functional, cell-based
T2 sequence (whole entry): T1 sequence (P28335 whole entry)
Summary of the method: (§1)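 Flp-In-293 cells stably expressing human 5-HT2A, 5-HT2B or 5-HT2C-INI; grown 24–48 h in DMEM/10% dialyzed FBS, plated on poly-L-Lys at 12000 cells/well in 1% dialyzed FBS for 24 h. Loaded 1 h at 37 °C with calcium dye in HBSS, 20 mM Hepes pH 7.40, 2.5 mM probenecid.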

[3] = molecular target: T3, 5-hydroxytryptamine receptor 2A (Homo sapiens, UniProt P28223); test: Agonist activity at human 5-HT2A receptor expressed in HEK293 cells assessed as calcium flux by FLIPR assay; format: functional, cell-based
[4] = molecular target: T4, 5-hydroxytryptamine receptor 2B (Homo sapiens, UniProt P41595); test: Agonist activity at human 5-HT2B receptor expressed in HEK293 cells assessed as calcium flux at 10 uM by FLIPR assay; format: functional, cell-based
Summary of the method: (§2)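 Flp-In-293 cells stably expressing human 5-HT2A, 5-HT2B or 5-HT2C-INI, grown in DMEM with 10% dialyzed FBS, then plated for 24 h in 1% dialyzed FBS. Cells were loaded 1 h at 37 °C with calcium dye in Hepes-buffered HBSS, pH 7.40, containing 2.5 mM probenecid. FLIPR read 10 s baseline, then 120 s after drug addition.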

[5] = molecular target: T4, 5-hydroxytryptamine receptor 2B; test: Agonist activity at human 5-HT2B receptor expressed in HEK293 cells assessed as calcium flux by FLIPR assay relative to 5-HT; format: functional, cell-based; summary of the method: as §1
[6] = molecular target: T3, 5-hydroxytryptamine receptor 2A; test: Agonist activity at human 5-HT2A receptor expressed in HEK293 cells assessed as calcium flux at 10 uM by FLIPR assay; format: functional, cell-based; summary of the method: as §2
[7] = molecular target: T4, 5-hydroxytryptamine receptor 2B; test: Agonist activity at human 5-HT2B receptor expressed in HEK293 cells assessed as calcium flux by FLIPR assay; format: functional, cell-based
[8] = molecular target: T4, 5-hydroxytryptamine receptor 2B; test: Agonist activity at 5HT2B receptor (unknown origin) relative to control; summary of the method: as §1
[9] = molecular target: T3, 5-hydroxytryptamine receptor 2A; test: Agonist activity at human 5-HT2A receptor expressed in HEK293 cells assessed as calcium flux by FLIPR assay relative to 5-HT; format: functional, cell-based; summary of the method: as §1
Salmonella typhimurium [10] = test: Mutagenic activity in Salmonella typhimurium TA98 at 10 to 100 uM by ames test in presence of S9 mixture; format: toxicity, organism-based; details: salmonella enterica subsp. enterica serovar typhimurium
Summary of the method: (§3)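 Ames fluctuation test in Salmonella strains TA98, TA100, TA1535 and TA1537, with and without S9, at 10, 50 and 100 µM; scored negative or positive.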

Liver = test: Metabolic stability in mouse liver microsomes; format: ADME
Summary of the method: (§4)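 Incubation with human or CD-1 mouse liver microsomes for 1 h; stability expressed as % parent compound remaining.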

[11] = molecular target: Voltage-gated inwardly rectifying potassium channel KCNH2 (Homo sapiens, UniProt Q12809); test: Inhibition of human ERG channel expressed in CHO cells by patch clamp method; format: cell-based
Salmonella typhimurium [12] = test: Mutagenic activity in Salmonella typhimurium TA1535 at 10 to 100 uM by ames test in presence of S9 mixture; format: toxicity, organism-based; details: salmonella enterica subsp. enterica serovar typhimurium; summary of the method: as §3
Salmonella typhimurium [13] = test: Mutagenic activity in Salmonella typhimurium TA1537 at 10 to 100 uM by ames test; format: toxicity, organism-based; details: salmonella enterica subsp. enterica serovar typhimurium; summary of the method: as §3
[14] = Plasma protein binding in human at 10 uM; format: ADME, cell-free
Summary of the method: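 Human plasma protein binding determined at 10 µM compound, expressed as % bound.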

Salmonella typhimurium [15] = test: Mutagenic activity in Salmonella typhimurium TA1535 at 10 to 100 uM by ames test; format: toxicity, organism-based; details: salmonella enterica subsp. enterica serovar typhimurium; summary of the method: as §3
Salmonella typhimurium [16] = test: Mutagenic activity in Salmonella typhimurium TA1537 at 10 to 100 uM by ames test in presence of S9 mixture; format: toxicity, organism-based; details: salmonella enterica subsp. enterica serovar typhimurium; summary of the method: as §3
Liver microsome = test: Metabolic stability in human liver microsomes; format: ADME; summary of the method: as §4
Salmonella typhimurium [17] = test: Mutagenic activity in Salmonella typhimurium TA98 at 10 to 100 uM by ames test; format: toxicity, organism-based; details: salmonella enterica subsp. enterica serovar typhimurium; summary of the method: as §3
[18] = Permeability from apical to basolateral side in human Caco2 cells at pH 7.4; format: ADME, cell-based; details: caco-2, pH 7.4
Summary of the method: (§5)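 Caco-2 monolayer permeability measured A–B and B–A in pH 7.4 buffer, reported as ×10−6 cm/s; A–B/B–A ratio derived from these.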

Salmonella typhimurium [19] = test: Mutagenic activity in Salmonella typhimurium TA100 at 10 to 100 uM by ames test; format: toxicity, organism-based; details: salmonella enterica subsp. enterica serovar typhimurium; summary of the method: as §3
[20] = Permeability from basolateral to apical side in human Caco2 cells at pH 7.4; format: ADME, cell-based; details: caco-2, pH 7.4; summary of the method: as §5
Salmonella typhimurium [21] = test: Mutagenic activity in Salmonella typhimurium TA100 at 10 to 100 uM by ames test in presence of S9 mixture; format: toxicity, organism-based; details: salmonella enterica subsp. enterica serovar typhimurium; summary of the method: as §3
[22] = molecular target: T2, 5-hydroxytryptamine receptor 2C (Homo sapiens); test: Agonist activity at human 5-HT2C receptor expressed in HEK293 cells assessed as calcium flux at 10 uM by FLIPR assay; format: functional, cell-based; summary of the method: as §2

T3 sequence (P28223 whole entry): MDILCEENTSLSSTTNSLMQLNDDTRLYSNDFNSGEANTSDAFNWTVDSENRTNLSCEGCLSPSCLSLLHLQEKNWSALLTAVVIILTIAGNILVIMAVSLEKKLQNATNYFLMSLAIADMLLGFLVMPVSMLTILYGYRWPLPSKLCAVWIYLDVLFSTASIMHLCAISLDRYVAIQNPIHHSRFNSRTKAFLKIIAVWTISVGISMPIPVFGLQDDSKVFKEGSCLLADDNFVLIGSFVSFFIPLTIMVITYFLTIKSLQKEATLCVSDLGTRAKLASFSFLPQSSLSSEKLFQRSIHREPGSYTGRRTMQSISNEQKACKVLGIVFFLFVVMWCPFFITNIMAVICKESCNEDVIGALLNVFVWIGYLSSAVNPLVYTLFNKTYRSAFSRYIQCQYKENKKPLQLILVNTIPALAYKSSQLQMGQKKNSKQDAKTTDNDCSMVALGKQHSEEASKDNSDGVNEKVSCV
T4 sequence (P41595 whole entry): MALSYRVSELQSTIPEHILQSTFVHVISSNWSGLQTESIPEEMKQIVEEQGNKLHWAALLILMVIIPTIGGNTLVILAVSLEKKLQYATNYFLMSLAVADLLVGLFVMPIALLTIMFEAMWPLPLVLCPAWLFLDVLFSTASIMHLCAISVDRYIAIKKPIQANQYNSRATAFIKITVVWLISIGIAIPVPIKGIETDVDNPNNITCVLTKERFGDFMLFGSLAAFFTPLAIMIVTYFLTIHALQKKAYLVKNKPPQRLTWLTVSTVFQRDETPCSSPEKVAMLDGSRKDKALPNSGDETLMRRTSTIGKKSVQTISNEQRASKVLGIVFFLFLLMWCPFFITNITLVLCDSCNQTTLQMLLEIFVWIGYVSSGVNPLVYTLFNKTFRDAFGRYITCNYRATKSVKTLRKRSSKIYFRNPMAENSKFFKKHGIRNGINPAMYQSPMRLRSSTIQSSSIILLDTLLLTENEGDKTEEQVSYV
Sequence of Voltage-gated inwardly rectifying potassium channel KCNH2 (Q12809 whole entry): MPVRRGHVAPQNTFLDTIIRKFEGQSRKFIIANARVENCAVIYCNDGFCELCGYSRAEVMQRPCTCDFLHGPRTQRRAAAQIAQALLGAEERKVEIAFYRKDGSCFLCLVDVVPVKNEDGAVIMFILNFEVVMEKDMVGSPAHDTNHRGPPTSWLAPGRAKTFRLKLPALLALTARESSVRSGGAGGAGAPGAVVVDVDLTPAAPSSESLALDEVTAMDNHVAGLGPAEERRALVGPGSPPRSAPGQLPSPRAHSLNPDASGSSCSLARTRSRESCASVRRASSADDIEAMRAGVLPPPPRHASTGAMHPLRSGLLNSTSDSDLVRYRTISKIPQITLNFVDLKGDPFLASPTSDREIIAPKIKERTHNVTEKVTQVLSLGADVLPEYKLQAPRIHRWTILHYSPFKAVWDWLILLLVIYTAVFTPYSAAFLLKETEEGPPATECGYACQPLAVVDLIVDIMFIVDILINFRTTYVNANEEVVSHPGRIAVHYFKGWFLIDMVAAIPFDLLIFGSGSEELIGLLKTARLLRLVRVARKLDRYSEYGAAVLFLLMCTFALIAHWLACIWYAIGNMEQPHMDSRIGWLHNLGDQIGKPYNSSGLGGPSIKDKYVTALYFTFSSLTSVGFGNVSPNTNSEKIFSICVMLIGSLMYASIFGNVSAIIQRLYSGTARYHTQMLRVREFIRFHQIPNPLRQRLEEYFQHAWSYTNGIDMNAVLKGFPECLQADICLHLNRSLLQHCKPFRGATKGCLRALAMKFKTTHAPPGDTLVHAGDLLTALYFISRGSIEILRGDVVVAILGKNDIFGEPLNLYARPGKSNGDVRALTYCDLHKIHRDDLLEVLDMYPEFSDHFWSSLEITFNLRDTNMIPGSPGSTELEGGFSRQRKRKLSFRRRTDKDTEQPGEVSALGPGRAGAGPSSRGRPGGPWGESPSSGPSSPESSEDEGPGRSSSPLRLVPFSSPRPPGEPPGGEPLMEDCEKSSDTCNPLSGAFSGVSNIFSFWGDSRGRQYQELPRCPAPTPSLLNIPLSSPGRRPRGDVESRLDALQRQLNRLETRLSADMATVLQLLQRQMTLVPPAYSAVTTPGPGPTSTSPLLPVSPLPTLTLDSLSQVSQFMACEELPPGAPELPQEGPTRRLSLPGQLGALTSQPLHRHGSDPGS

Row | SMILES | EC50 [1] [nM] | Emax [2] [%] | Emax [5] [%] | Activity [6] | EC50 [7] [nM] | other results
1 | C=C(F)COc1ccc(F)cc1[C@H]1C[C@@H]1CN | 22 | 91 | – | – | – | EC50 [3]: 1670 nM; Activity [4]: inactive
2 | NC[C@@H]1C[C@H]1c1cc(Cl)ccc1OCCF | 1130 | 59 | 31 | inactive | 4520 | –
3 | c1cc2c3c(c1)[C@H]1CCC[C@H]1N3CCNC2 | – | – | – | – | – | Emax [8]: 40%
4 | CCOc1ccc(Cl)cc1[C@H]1C[C@@H]1CN | 13 | 91 | 45 | – | 86 | Emax [9]: 49%; EC50 [3]: 1210 nM
5 | CC(C)Oc1ccc(Cl)cc1[C@H]1C[C@@H]1CN | 91 | – | – | – | 997 | EC50 [3]: 4000 nM
6 | CCOc1ccc(Cl)cc1[C@@H]1C[C@H]1CN | 646 | 72 | 26 | inactive | 2310 | –
7 | CCCOc1ccc(Cl)cc1[C@@H]1C[C@H]1CN | 1230 | 31 | 21 | inactive | 3000 | –
8 | CCCCOc1ccc(Cl)cc1[C@H]1C[C@@H]1CN | 288 | 33 | – | – | – | Activity [4]: inactive
9 | NC[C@@H]1C[C@H]1c1cc(F)ccc1OCCF | 514 | 77 | – | – | – | Emax [9]: 20%; EC50 [3]: 2990 nM; Activity [4]: inactive
10 | NC[C@H]1C[C@@H]1c1cc(Cl)ccc1OCCCF | 206 | 60 | 22 | inactive | 4910 | –
11 | C=C(C)COc1ccc(Cl)cc1[C@H]1C[C@@H]1CN | 212 | 90 | 32 | – | 422 | Emax [9]: 26%; EC50 [3]: 903 nM
12 | COCCOc1ccc(Cl)cc1[C@@H]1C[C@H]1CN | 667 | 45 | 32 | inactive | 5300 | –
13 | C=CCOc1ccc(Cl)cc1[C@H]1C[C@@H]1CN.O=C(O)C(F)(F)F | 60 | 80 | 32 | inactive | 2210 | Activity (Salmonella typhimurium [10]): Non-toxic; Stability (Liver): 60%; IC50 [11]: 270 nM; Activity (Salmonella typhimurium [12]): Non-toxic; Activity (Salmonella typhimurium [13]): Non-toxic; PPB [14]: 75%; Activity (Salmonella typhimurium [15]): Non-toxic; Activity (Salmonella typhimurium [16]): Non-toxic; Stability (Liver microsome): 52%; Activity (Salmonella typhimurium [17]): Non-toxic; permeability [18]: 35.6 ×10⁻⁶ cm/s; Activity (Salmonella typhimurium [19]): Non-toxic; permeability [20]: 9.8 ×10⁻⁶ cm/s; Activity (Salmonella typhimurium [21]): Non-toxic
14 | c1cc2c3c(c1)[C@H]1CCC[C@H]1CN3CCNC2 | – | – | – | – | – | Emax [8]: 50%
15 | C#CCOc1ccc(Cl)cc1[C@H]1C[C@@H]1CN | 63 | 65 | 29 | – | 4600 | Emax [9]: 21%; EC50 [3]: 1010 nM
16 | C=C(F)COc1ccc(Cl)cc1[C@@H]1C[C@H]1CN | – | – | 33 | inactive | 6880 | Activity [22]: inactive
17 | NC[C@@H]1C[C@H]1c1cc(Cl)ccc1OCCCF | 1260 | 24 | 22 | inactive | 6170 | –

Row | SMILES | EC50 [1] [nM] | Emax [2] [%] | Emax [5] [%] | Activity [6] | EC50 [7] [nM] | other results
18 | C=C(C)COc1ccc(Cl)cc1[C@@H]1C[C@H]1CN | – | – | 39 | inactive | 6090 | Activity [22]: inactive
19 | COCCOc1ccc(Cl)cc1[C@H]1C[C@@H]1CN | 183 | 8 | – | inactive | – | Activity [4]: inactive
20 | CC(C)Oc1ccc(Cl)cc1[C@@H]1C[C@H]1CN | 2480 | – | – | – | 5660 | –
21 | NC[C@H]1C[C@@H]1c1cc(Cl)ccc1OCC(F)F | 91 | 81 | 27 | – | 839 | Emax [9]: 31%; EC50 [3]: 1810 nM
22 | NC[C@H]1C[C@@H]1c1cc(Cl)ccc1OCC1CC1 | 251 | 75 | 20 | inactive | 5010 | –
23 | C#CCOc1ccc(Cl)cc1[C@@H]1C[C@H]1CN | 365 | 71 | 30 | inactive | 4410 | –
24 | C[C@H]1CNCCc2ccc(Cl)cc21 | – | – | – | – | – | Emax [9]: 68%
25 | C=CCOc1ccc(F)cc1[C@@H]1C[C@H]1CN | 157 | 87 | – | – | – | Emax [9]: 56%; EC50 [3]: 697 nM; Activity [4]: inactive
26 | CCCOc1ccc(F)cc1[C@@H]1C[C@H]1CN | 296 | 80 | 11 | inactive | 735 | –
27 | CCCOc1ccc(F)cc1[C@H]1C[C@@H]1CN | 11 | 88 | 33 | – | 1990 | Emax [9]: 15%; EC50 [3]: 1020 nM
28 | NC[C@@H]1C[C@H]1c1cc(Cl)ccc1OCC1CC1 | 1080 | 51 | 32 | inactive | 3030 | –
29 | CSCCOc1ccc(Cl)cc1[C@@H]1C[C@H]1CN | 1760 | 11 | – | inactive | – | Activity [4]: inactive
30 | NC[C@@H]1C[C@H]1c1cc(Cl)ccc1OCC(F)F | 914 | 64 | 30 | – | 1480 | Emax [9]: 43%; EC50 [3]: 1300 nM
31 | C=C(F)COc1ccc(F)cc1[C@@H]1C[C@H]1CN | 985 | 62 | – | inactive | – | Activity [4]: inactive
32 | C=CCOc1ccc(Cl)cc1[C@@H]1C[C@H]1CN | 737 | 42 | 28 | inactive | 4300 | –
33 | CSCCOc1ccc(Cl)cc1[C@H]1C[C@@H]1CN | 244 | 24 | – | inactive | – | Activity [4]: inactive
34 | CCCCOc1ccc(Cl)cc1[C@@H]1C[C@H]1CN | 683 | 50 | – | – | – | Activity [4]: inactive
